These results are taken from ChEMBL document CHEMBL4257502, “Anti-cancer effect of a novel 2,3-didithiocarbamate-substituted naphthoquinone as a tumor metabolic suppressor in vitro and in vivo” (Medchemcomm, 2018).

Calls of active or inactive are those of the source. The calls are words filed in the database; no cut-off is given here.

In one data set the target is Pyruvate kinase PKLR (Homo sapiens, UniProt P30613). Nature of the data set: Inhibition of recombinant human N-terminal His-tagged PKL expressed in Escherichia coli preincubated for 25 mins in presence of PEP/FBP followed by ADP/NADH addition measured after 25 mins by PK-LDH assay.
Sequence of Pyruvate kinase PKLR (P30613 whole entry): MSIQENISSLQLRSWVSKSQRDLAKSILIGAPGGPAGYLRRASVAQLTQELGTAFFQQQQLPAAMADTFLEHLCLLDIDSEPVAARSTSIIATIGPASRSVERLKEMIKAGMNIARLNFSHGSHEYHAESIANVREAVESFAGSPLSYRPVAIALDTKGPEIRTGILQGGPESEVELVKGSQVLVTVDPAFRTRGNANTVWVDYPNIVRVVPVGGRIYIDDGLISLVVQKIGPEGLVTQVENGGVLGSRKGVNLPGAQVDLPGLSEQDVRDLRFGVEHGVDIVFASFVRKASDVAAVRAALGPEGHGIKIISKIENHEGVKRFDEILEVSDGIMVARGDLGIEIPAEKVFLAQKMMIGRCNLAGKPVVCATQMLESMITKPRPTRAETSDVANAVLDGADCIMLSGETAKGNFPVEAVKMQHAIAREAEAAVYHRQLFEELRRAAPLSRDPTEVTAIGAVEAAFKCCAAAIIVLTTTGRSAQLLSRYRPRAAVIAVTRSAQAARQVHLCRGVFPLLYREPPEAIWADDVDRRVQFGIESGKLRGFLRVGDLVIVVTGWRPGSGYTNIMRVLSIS
Data set [1] deals with B16. Nature of the data set: Antitumor activity against mouse B16 cells implanted in ip dosed C57BL/6 mouse assessed as tumor growth inhibition administered every 2 days for 12 days. It is filed as functional, organism-based. In outline:
(§1)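 Female mice given 1 × 10^6 B16 cells subcutaneously in the armpit. Dosing began about 6 days later, once tumors appeared, with N = 7 per group. Compound or vehicle (5% v/v DMAC in olive oil) was given ip every two days at 25 or 50 mg kg–1. Tumor volume was measured every two days as V = L(S2)π/6. Tumors were weighed individually. T/C was taken as relative tumor volume growth rate.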

The subject of the next data set is MCF7. Nature of the data set: Cytotoxicity against human MCF7 cells after 48 hrs by MTS assay. It is filed as functional, cell-based. In outline: (§2)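 Cells seeded at 5000–10 000 per well and treated 12 h later with a range of concentrations for 48 h. Viability read by MTS reduction. IC50 reported ± SD.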
Data set [2] deals with T1, Pyruvate kinase PKM (Homo sapiens, UniProt P14618). Nature of the data set: Inhibition of PKM2 in human HCT116 cells assessed as reduction in cMYC-induced LDH gene expression at 20 uM after 8 hrs by RT-qPCR analysis. It counts as cell-based. The essentials: (§3)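 HCT116 cells seeded at 5 × 10^5 per well and treated 24 h later with 20 μM for 8 h. RNA extracted with TRIzol and reverse-transcribed. GLUT1, LDH and CCND1 transcripts quantified by SYBR Green qPCR.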
Target sequence in this assay (P14618 2-531 limits assumed): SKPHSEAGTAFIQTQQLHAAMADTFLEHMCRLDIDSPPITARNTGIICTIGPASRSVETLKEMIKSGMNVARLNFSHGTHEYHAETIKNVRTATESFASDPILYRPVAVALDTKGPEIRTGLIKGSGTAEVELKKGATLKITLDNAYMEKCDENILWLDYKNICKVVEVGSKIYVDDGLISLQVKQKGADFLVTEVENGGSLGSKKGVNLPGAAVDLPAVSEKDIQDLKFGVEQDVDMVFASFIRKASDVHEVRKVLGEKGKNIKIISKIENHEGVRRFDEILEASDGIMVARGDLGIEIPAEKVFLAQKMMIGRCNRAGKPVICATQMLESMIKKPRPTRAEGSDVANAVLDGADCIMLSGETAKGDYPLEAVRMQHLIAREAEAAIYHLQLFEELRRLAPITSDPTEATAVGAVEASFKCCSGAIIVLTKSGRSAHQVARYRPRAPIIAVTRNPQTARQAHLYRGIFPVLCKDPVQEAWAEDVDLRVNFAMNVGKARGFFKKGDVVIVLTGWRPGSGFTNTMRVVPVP

The next data set concerns BEAS-2B. The experiment in a line: Cytotoxicity against human BEAS2B cells after 48 hrs by MTS assay. It is filed as cell-based. The essentials:
as §2

The target in data set [3] is T1, Pyruvate kinase PKM. Nature of the data set: Inhibition of PKM2 in human HCT116 cells assessed as reduction in beta-catenin-induced CCND1 gene expression at 20 uM after 8 hrs by RT-qPCR analysis. It is filed as cell-based. In outline: as §3
Target sequence in this assay (P14618 2-531 limits assumed): as above
For data set [4], the system named is spontaneous PTEN-deleted breast carcinoma (Mus musculus). Nature of the data set: Antitumor activity against mouse spontaneous PTEN-deleted breast carcinoma assessed as reduction in tumor weight at 50 mg/kg, ip administered every 2 days for 36 days relative to control. The arrangement: scale not given: the % may be the effect or the level left.
A further data set relates to NCI-H1299. Nature of the data set: Cytotoxicity against human NCI-H1299 cells after 48 hrs by MTS assay. It counts as functional, cell-based. In outline:
as §2

Data set [5] deals with B16. The experiment in a line: Antitumor activity against mouse B16 cells implanted in C57BL/6 mouse assessed as tumor volume at 50 mg/kg, ip administered every 2 days for 12 days measured during compound dosing relative to control. It is filed as functional. In outline:
as §1

The species named for data set [6] is Homo sapiens. The experiment in a line: Selectivity ratio of IC50 for recombinant human N-terminal His-tagged PKL expressed in Escherichia coli to IC50 for recombinant human N-terminal His-tagged PKM2 expressed in Escherichia coli.
The subject of data set [7] is B16. Nature of the data set: Antitumor activity against mouse B16 cells implanted in C57BL/6 mouse assessed as reduction in tumor weight at 50 mg/kg, ip administered every 2 days for 12 days relative to control. It counts as functional. The arrangement: scale not given: the % may be the effect or the level left. The essentials:
as §1

Data set [8] addresses T1, Pyruvate kinase PKM. Nature of the data set: Inhibition of recombinant human N-terminal His-tagged PKM1 expressed in Escherichia coli preincubated for 25 mins in presence of PEP/FBP followed by ADP/NADH addition measured after 25 mins by PK-LDH assay.
Target sequence in this assay (P14618 whole entry): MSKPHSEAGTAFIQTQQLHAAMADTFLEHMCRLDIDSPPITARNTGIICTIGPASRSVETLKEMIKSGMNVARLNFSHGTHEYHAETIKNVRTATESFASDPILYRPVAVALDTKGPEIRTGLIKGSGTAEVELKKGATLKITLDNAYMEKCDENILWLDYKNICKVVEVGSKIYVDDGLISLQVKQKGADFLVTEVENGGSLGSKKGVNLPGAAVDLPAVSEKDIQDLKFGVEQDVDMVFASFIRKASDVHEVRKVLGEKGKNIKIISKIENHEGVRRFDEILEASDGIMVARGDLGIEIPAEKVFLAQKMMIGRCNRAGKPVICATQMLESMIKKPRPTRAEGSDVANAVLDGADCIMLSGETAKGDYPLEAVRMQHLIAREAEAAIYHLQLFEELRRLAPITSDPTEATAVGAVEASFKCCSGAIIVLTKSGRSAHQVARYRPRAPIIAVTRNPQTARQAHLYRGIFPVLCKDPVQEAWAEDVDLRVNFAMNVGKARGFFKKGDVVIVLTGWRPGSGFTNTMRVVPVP
For data set [9], the species on record is Homo sapiens. The experiment in a line: Selectivity ratio of IC50 for recombinant human N-terminal His-tagged PKM1 expressed in Escherichia coli to IC50 for recombinant human N-terminal His-tagged PKM2 expressed in Escherichia coli.
For data set [10], the system named is spontaneous PTEN-deleted breast carcinoma (Mus musculus). Nature of the data set: Antitumor activity against mouse spontaneous PTEN-deleted breast carcinoma assessed as reduction in tumor growth at 50 mg/kg, ip administered every 2 days for 36 days.
The test system of a further data set is MDA-MB-231. The experiment in a line: Cytotoxicity against human MDA-MB-231 cells after 48 hrs by MTS assay. It is filed as functional, cell-based. In outline:
as §2

Data set [11] concerns the target T1, Pyruvate kinase PKM. Nature of the data set: Inhibition of recombinant human N-terminal His-tagged PKM2 expressed in Escherichia coli preincubated for 25 mins in presence of PEP/FBP followed by ADP/NADH addition measured after 25 mins by PK-LDH assay.
Target sequence in this assay (P14618 whole entry): as above
For data set [12], the system named is B16. The experiment in a line: Cytotoxicity against mouse B16 cells after 48 hrs by MTS assay. It is filed as functional, cell-based. The essentials: as §2
Data set [13] concerns the target T1, Pyruvate kinase PKM. Nature of the data set: Inhibition of PKM2 in human HCT116 cells assessed as reduction in cMYC-induced GLUT1 gene expression at 20 uM after 8 hrs by RT-qPCR analysis. It counts as cell-based. The essentials:
as §3
Target sequence in this assay (P14618 2-531 limits assumed): as the sequence (P14618 2-531 limits assumed) above

The test system of data set [14] is B16. Nature of the data set: Antitumor activity against mouse B16 cells implanted in C57BL/6 mouse assessed as tumor weight at 25 mg/kg, ip administered every 2 days for 12 days relative to control. It is filed as functional. The essentials: as §1
A further data set concerns Mus musculus. Nature of the data set: Toxicity in C57BL/6 mouse implanted with mouse B16 cells assessed as effect on body weight at 25 to 50 mg/kg, ip administered every 2 days for 12 days. It counts as organism-based. As to conditions: in vivo. The essentials: as §1
For data set [15], the target named is T1, Pyruvate kinase PKM. Nature of the data set: Inhibition of PKM2 in human HCT116 cells measured after 8 hrs by fluorescent PK-LDH assay. It is filed as cell-based. The essentials: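 HCT116 cells exposed to 2.5, 5, 10 or 20 μM for 8 h, then lysed in NP40 buffer. Lysate pyruvate kinase activity was measured immediately by fluorescent PK–LDH coupled assay.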
Target sequence in this assay (P14618 2-531 limits assumed): as above

The subject of data set [16] is HCT-116. Nature of the data set: Cytotoxicity against human HCT116 cells assessed as reduction in ATP production at 10 to 20 uM after 6 hrs by CellTiter-Glo luminescent assay. It is filed as functional, cell-based. In outline: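 HCT116 cells seeded at 5 × 10^5 per well in 6-well plates. Exposed 24 h later to 10 μM or 20 μM for 6 h. Cellular ATP read by CellTiter-Glo luminescence.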

Another data set deals with HeLa. Nature of the data set: Cytotoxicity against human HeLa cells after 48 hrs by MTS assay. It is filed as functional, cell-based. In outline: as §2
Data set [17] concerns HCT-116. Nature of the data set: Cytotoxicity against human HCT116 cells after 48 hrs by MTS assay. It is filed as functional, cell-based. The essentials:
as §2

For `O=C1C(CSC(=S)N2CCCCC2)=C(CSC(=S)N2CCCCC2)C(=O)c2ccccc21`, the IC50 at Pyruvate kinase PKLR was determined as 2900 nM; with MCF7 (MCF7, 48 h), 61 nM; with BEAS-2B, 32.6 µM; with NCI-H1299 (NCI-H1299, 48 h), 109 nM; on Pyruvate kinase PKM [8] it was 5.07 µM; in the data set on MDA-MB-231 (MDA-MB-231, 48 h), 135 nM. The IC50 was found to be 880 nM on Pyruvate kinase PKM [11]; 104 nM in the data set with B16 [12] (B16, 48 h); 124 nM in the data set with HeLa; 77 nM in the data set on HCT-116 [17] (HCT-116, 48 h). Also, the TGI result with B16 [1] is “Dose-dependent effect”. Further, the Activity entry in the data set on MCF7 was “Dose-dependent effect”; in data set [4], 20%; in the data set with NCI-H1299, “Dose-dependent effect”; in the data set with B16 [7] it was 30%; with MDA-MB-231, “Dose-dependent effect”; with B16 [12], “Dose-dependent effect”. Further, the Activity was 12% in the data set on B16 [14], “Non-Toxic” with Mus musculus, “Dose-dependent effect” in the data set on HeLa and “Dose-dependent effect” in the data set on HCT-116 [17]. In addition, the inhibition entry at Pyruvate kinase PKM [2], at Pyruvate kinase PKM [3] and at Pyruvate kinase PKM [13] was “Active” each time. Also, the T/C in the data set with B16 [5] is 40%. Moreover, the Ratio IC50 amounted to 3.3 in the data set filed under Homo sapiens [6] and 5.8 in the data set listed under Homo sapiens [9]. The outcome (in [10]; in the data set on HCT-116 [16]) was Active. Further, the inhibition result at Pyruvate kinase PKM [15] is “Dose-dependent effect”.
As for `CC(C)=CC[C@@H](O)C1=CC(=O)c2c(O)ccc(O)c2C1=O`, the Ratio IC50 in the data set listed under Homo sapiens [6] worked out at 4.5; in the data set filed under Homo sapiens [9], 1.5.
